Data published in ChEMBL document CHEMBL3397004, “Furan-based acetylating agent for the chemical modification of proteins” (Bioorg Med Chem, 2015).
Active and inactive are the calls of the source. The calls are words filed in the database; no cut-off is given here.

Tests used:
[1] = target: Cytochrome c (Bos taurus) (UniProt P62894); assay: Induction of chemical modification in bovine heart cytochrome c tertiary structure assessed as effect on adduct formation at 0.3 to 1.2 mM by circular dichroism analysis
Chain of Cytochrome c (Bos taurus) (P62894 whole entry): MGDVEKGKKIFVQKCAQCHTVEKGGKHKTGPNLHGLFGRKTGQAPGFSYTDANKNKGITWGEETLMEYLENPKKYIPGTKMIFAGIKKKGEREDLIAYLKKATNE

[2] = target: Cytochrome c (Bos taurus) (UniProt P62894); assay: Induction of chemical modification in bovine heart cytochrome c assessed as exposure of hydrophobic core at 0.3 to 1.2 mM by ANS staining-based fluorescence assay
Outline: (§1)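 Proteins (50 µM) modified overnight at 37 °C with BAMF (0.3–1.2 mM) in 50 mM phosphate pH 7.4, then measured at 5 µM. ANS was used at 16-fold over protein. Excitation 360 nm, emission 400–600 nm, slits 10 nm, 3 mm quartz cell. Blanks subtracted, each spectrum at least three times.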

[3] = target: Cytochrome c (Bos taurus) (UniProt P62894); assay: Induction of chemical modification in bovine heart cytochrome c assessed as denaturation temperature at 1.2 mM by UV-vis spectrophotometry (Tm = 56.5 +/- 0.1 degC)
[4] = target: Lysozyme C (Gallus gallus) (UniProt P00698); assay: Induction of chemical modification in chicken egg white lysozyme assessed as exposure of hydrophobic core at 0.3 to 1.2 mM by ANS staining-based fluorescence assay; outline: as §1
Chain of Lysozyme C (Gallus gallus) (P00698 whole entry): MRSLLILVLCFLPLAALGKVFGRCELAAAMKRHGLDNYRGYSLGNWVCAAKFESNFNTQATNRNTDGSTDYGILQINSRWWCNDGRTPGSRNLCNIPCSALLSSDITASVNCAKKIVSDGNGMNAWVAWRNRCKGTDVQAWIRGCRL

[5] = target: Cytochrome c (Bos taurus) (UniProt P62894); assay: Induction of chemical modification in bovine heart cytochrome c in phosphate buffer assessed as disappearance of peak at 530 nm and appearance of new peaks at 522 and 551 nm at pH 7.4 after overnight incubation by UV-vis spectrophotometry
Outline: (§2)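 Cytochrome c (50 µM) incubated overnight at 37 °C, pH 7.4, with 2 mM BAMF or 2 mM aspirin in phosphate buffer. UV–vis spectra recorded about 350–600 nm (Soret and Q-band region) and compared with native protein.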

[6] = target: Cytochrome c (Bos taurus) (UniProt P62894); assay: Induction of chemical modification in bovine heart cytochrome c assessed as denaturation temperature at 0.3 mM by UV-vis spectrophotometry (Tm = 56.5 +/- 0.1 degC)
[7] = target: Cytochrome c (Bos taurus) (UniProt P62894); assay: Induction of chemical modification in bovine heart cytochrome c in phosphate buffer assessed as adduct formation at heme center at 2 mM at pH 7.4 after 1 hr by UV-vis spectrophotometry
Outline: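 Cytochrome c treated with 2 mM acetylating agent in phosphate buffer pH 7.4. Heme redox/reduction kinetics followed by absorbance at 550 nm over 1 h, with aspirin at 2 mM as the reference acetylating agent.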

[8] = target: Lysozyme C (Gallus gallus) (UniProt P00698); assay: Induction of chemical modification in chicken egg white lysozyme assessed as effect on enzyme activity at 0.3 to 1.2 mM by UV-vis spectrophotometry
Outline: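 Lysozyme (50 µM) modified overnight at 37 °C with 0.3, 0.6, 0.9 or 1.2 mM BAMF in 50 mM phosphate pH 7.4. Hydrolytic activity read turbidimetrically as the fall in A450 of a bacterial cell suspension over 1500 s. Specific activity plotted against BAMF concentration.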

[9] = target: Cytochrome c (Bos taurus) (UniProt P62894); assay: Induction of chemical modification in bovine heart cytochrome c assessed as additional peaks at 1.2 mM at pH 7.4 by ESI-MS spectroscopic technique
[10] = target: Cytochrome c (Bos taurus) (UniProt P62894); assay: Induction of chemical modification in bovine heart cytochrome c assessed as change in negative peaks of at 282 nm and 289 nm of tyrosyl side chains at 0.3 to 1.2 mM by circular dichroism analysis
[11] = target: Cytochrome c (Bos taurus) (UniProt P62894); assay: Induction of chemical modification in bovine heart cytochrome c in phosphate buffer assessed as appearance of new peak at 414 nm at 2 mM at pH 7.4 after overnight incubation by UV-vis spectrophotometry; outline: as §2
[12] = target: Cytochrome c (Bos taurus) (UniProt P62894); assay: Induction of chemical modification in bovine heart cytochrome c assessed as denaturation temperature at 0.6 mM by UV-vis spectrophotometry (Tm = 56.5 +/- 0.1 degC)
[13] = target: Lysozyme C (Gallus gallus) (UniProt P00698); assay: Induction of chemical modification in chicken egg white lysozyme tertiary structure assessed as effect on adduct formation at 0.3 to 1.2 mM by circular dichroism analysis
[14] = target: Cytochrome c (Bos taurus) (UniProt P62894); assay: Induction of chemical modification in bovine heart cytochrome c tertiary structure in phosphate buffer assessed as intact band at 695 nm at pH 7.4 after overnight incubation by UV-vis spectrophotometry
Outline: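 Cytochrome c modified overnight at 37 °C in 50 mM phosphate pH 7.4 with BAMF. UV–vis absorbance scanned 600–800 nm to monitor the 695 nm Met-80–heme ligand band, compared with native protein.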

[15] = target: Cytochrome c (Bos taurus) (UniProt P62894); assay: Induction of chemical modification in bovine heart cytochrome c assessed as denaturation temperature at 0.9 mM by UV-vis spectrophotometry (Tm = 56.5 +/- 0.1 degC)
[16] = target: Cytochrome c (Bos taurus) (UniProt P62894); assay: Induction of chemical modification in bovine heart cytochrome c in phosphate buffer assessed as appearance of new peak at 413 nm at 2 mM at pH 7.4 after overnight incubation by UV-vis spectrophotometry; outline: as §2

| Activity [1] | Activity [2] | Tm [3] [°C] | Activity [4] | Activity [5] | Tm [6] [°C] | Activity [7] | Activity [8] | Activity [9] | Activity [10] | Activity [11] | Tm [12] [°C] | Activity [13] | Activity [14] | Tm [15] [°C] | Activity [16] | Compound |
| --- | --- | --- | --- | --- | --- | --- | --- | --- | --- | --- | --- | --- | --- | --- | --- | --- |
| inactive | inactive | 53 | inactive | Active | 54.8 | Active | inactive | Active | inactive | Active | 54.7 | inactive | inactive | 53.8 | – | CC(=O)OCc1ccc(COC(C)=O)o1 |
| – | – | – | – | – | – | – | – | – | – | – | – | – | – | – | Active | CC(=O)Oc1ccccc1C(=O)O |
